Data published in ChEMBL document CHEMBL1821696, “Substitution of the phosphonic acid and hydroxamic acid functionalities of the DXR inhibitor FR900098: an attempt to improve the activity against Mycobacterium tuberculosis” (Bioorg Med Chem Lett, 2011).
In brackets after ≈: the same amount, converted by molar mass.

What was measured:
[1] = target: T1, 1-deoxy-D-xylulose 5-phosphate reductoisomerase (Mycobacterium tuberculosis) (UniProt P9WNS1); experiment: Inhibition of Mycobacterium tuberculosis DXR assessed as reduction of 1-deoxy-D-xylulose 5-phosphate into 2-C-methyl-D-erythritol-4-phosphate at 100 uM measured for every 5 secs upto 500 secs by spectrophotometry analysis
T1 sequence (whole entry): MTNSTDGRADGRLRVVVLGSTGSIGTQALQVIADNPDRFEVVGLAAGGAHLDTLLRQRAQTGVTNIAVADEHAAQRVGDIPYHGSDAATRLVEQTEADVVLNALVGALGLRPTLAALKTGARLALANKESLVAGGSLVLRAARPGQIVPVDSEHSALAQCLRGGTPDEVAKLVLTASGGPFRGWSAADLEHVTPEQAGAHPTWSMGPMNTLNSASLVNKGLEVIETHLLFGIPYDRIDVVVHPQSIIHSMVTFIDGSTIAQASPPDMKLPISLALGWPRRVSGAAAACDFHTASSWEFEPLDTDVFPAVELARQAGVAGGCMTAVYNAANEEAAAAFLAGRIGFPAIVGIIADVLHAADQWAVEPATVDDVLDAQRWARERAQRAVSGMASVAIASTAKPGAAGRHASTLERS
Method in brief: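 MtDXR reaction in 50 mM HEPES-NaOH pH 7.5, 100 mM NaCl, 1.5 mM MnCl2, 0.2 mM NADPH, 0.2 mM DXP and a single inhibitor concentration. Started by adding DXP and run at 22 °C. NADPH consumption read as A340 every 5 s for 500 s. Initial velocity from the linear slope gives % inhibition relative to the uninhibited reaction.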

[2] = target: T2, 1-deoxy-D-xylulose 5-phosphate reductoisomerase (Mycobacterium tuberculosis, UniProt P9WNS1); experiment: Inhibition of Mycobacterium tuberculosis DXR assessed as reduction of 1-deoxy-D-xylulose 5-phosphate into 2-C-methyl-D-erythritol-4-phosphate measured for every 5 secs upto 500 secs by spectrophotometry analysis
T2 sequence (P9WNS1 whole entry): T1 sequence (whole entry)
Method in brief: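 MtDXR in 50 mM HEPES-NaOH pH 7.5, 100 mM NaCl, 1.5 mM MnCl2, 0.2 mM NADPH and 0.2 mM DXP, started with DXP at 22 °C. A340 read every 5 s for 500 s. Six inhibitor concentrations spanning 0.01–1000. Initial-rate activities relative to the uninhibited reaction were fitted to a Hi/Lo four-parameter curve for IC50.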

[3] = system: Mycobacterium tuberculosis; experiment: Antimycobacterial activity against Mycobacterium tuberculosis by whole-cell assay; format: functional

| Compound | inhibition [1] [%] | IC50 [2] [µM] | MIC [3] [µg/mL] |
| --- | --- | --- | --- |
| CC(=O)N(O)CCC1NC(=O)NC1=O (configuration not stated) | 13 |  |  |
| O=c1oc2cccnc2n1CCCP(=O)(O)O | 11 |  |  |
| CC(=O)N(O)CCCP(=O)(O)OCCc1ccccc1 | 23 |  |  |
| O=c1cccc(CCP(=O)(O)O)n1O | 61 | 53 | > 512 |
| CC(=O)N(O)CCCS(=O)(=O)O | 36 | > 100 |  |
| CC(=O)N(O)CCCC(=O)O | 0 |  |  |
| O=c1oc2cc(Br)cnc2n1CCCP(=O)(O)O | 7 |  |  |
| O=C1NC(=O)C(CCP(=O)(O)O)N1 (configuration not stated) | 8 |  |  |
| CC(=O)N(O)CCc1c(C(=O)O)noc1C | 41 | 151 | > 512 |
| O=c1oc2cc(-c3ccccc3)cnc2n1CCCP(=O)(O)O | 11 |  | 256 (≈ 766 µM) |
| CC(=O)N(O)CCCc1nnn[nH]1 | 0 |  |  |
| CC(=O)N(O)CCCC(=O)NS(C)(=O)=O | 29 |  |  |
| O=C1N[C@H](CCP(=O)(O)O)CO1 | 0 |  |  |
| O=P(O)(O)CCc1ccc(O)c(O)c1 | 78 | 41 | > 512 |
